# Bioassay records as filed in PubChem BioAssay.
# This is a sample that favours compounds with a hit; in the whole collection about 1.8% have one here.
# CHRM4 PAM = human M4 muscarinic receptor positive allosteric modulators, primary screen, CHO-K1 cells, Fluo-8 calcium fluorescence; activation, % at 3 µM; Muscarinic acetylcholine receptor M4 (Homo sapiens), P08173; CHO-K1 hM4/Gqi5, ACh EC20; 0% = ACh EC20, 100% = maximal ACh; 360,000 tested, 0.4% active;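 active = activation above its plate's cutoff, the mean activation of sample wells plus 3 SD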
# M4 antag = human M4 muscarinic receptor antagonists, primary screen, CHO cells, Fluo-8 calcium fluorescence | 360,000 tested, 0.73% active | CHO-hM4 cells, ACh EC80 | Muscarinic acetylcholine receptor M4 (Homo sapiens), P08173 | inhibition, % at 3 µM;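 active = inhibition above its plate's cutoff, the mean inhibition of sample wells plus 3 SD, cut at about 27% in these data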;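 note: 0% = acetylcholine EC80 with DMSO and 100% = DMSO without agonist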
# CHRM5 agonist = human M5 muscarinic receptor agonists, primary screen, CHO-K1 cells, Fluo-8 calcium fluorescence; Muscarinic acetylcholine receptor M5 (Homo sapiens), P08912; CHO-K1 hM5 cells; 0% DMSO wells, 100% maximal acetylcholine response; activation, % at 3 µM; 360,000 tested, 0.19% active;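 active = activation above the run's mean over test compounds plus 3 SD, cut at about 23% in these data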;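 note: signal is peak over basal fluorescence ratio across the kinetic read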
# Target sequence (P08912 whole entry, looked up): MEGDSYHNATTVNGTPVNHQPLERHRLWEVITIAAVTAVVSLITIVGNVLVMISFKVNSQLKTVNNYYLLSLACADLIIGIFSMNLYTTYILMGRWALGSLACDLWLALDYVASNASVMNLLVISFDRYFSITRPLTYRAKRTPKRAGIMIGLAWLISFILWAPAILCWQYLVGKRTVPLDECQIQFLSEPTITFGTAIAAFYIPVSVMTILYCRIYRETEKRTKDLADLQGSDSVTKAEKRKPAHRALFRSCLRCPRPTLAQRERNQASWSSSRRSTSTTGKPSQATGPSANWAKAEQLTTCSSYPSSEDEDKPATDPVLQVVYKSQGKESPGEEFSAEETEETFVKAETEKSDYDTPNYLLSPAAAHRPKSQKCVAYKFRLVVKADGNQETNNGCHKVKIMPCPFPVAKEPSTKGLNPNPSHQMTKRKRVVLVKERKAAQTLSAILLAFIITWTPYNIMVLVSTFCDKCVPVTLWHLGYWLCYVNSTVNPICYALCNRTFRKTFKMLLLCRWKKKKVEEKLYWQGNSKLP
# M5 antag = human M5 muscarinic receptor antagonists, primary screen, CHO cells, Fluo-8 calcium fluorescence | Muscarinic acetylcholine receptor M5 (Homo sapiens), P08912 | CHO-hM5 cells, ACh EC80 | inhibition, % at 3 µM | 360,000 tested, 0.59% active | AID 624040, 2012;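 active = inhibition above a per-plate cutoff, the mean of that plate's test compounds plus 3 SD, cut at about 27% in these data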;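 note: 0% = acetylcholine EC80 with DMSO and 100% = DMSO without agonist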
# CHRM5 PAM = human M5 muscarinic receptor positive allosteric modulators, primary screen, CHO-K1 cells, Fluo-8 calcium fluorescence; CHO-K1 hM5, ACh EC20 PAM; 0% = ACh EC20, 100% = ACh EC100; activation, % at 3 µM; 360,000 tested, 0.3% active; AID 624038, 2012;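 active = activation above the run cutoff, the mean activation of all test compounds plus 3 SD, cut at about 18% in these data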
#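 Assay system – human M5 receptor in CHO-K1 cells · Read-out – % activation, ACh-normalized · Technique – Fluo-8 calcium fluorescence · Dosing – single-point, 3 µM nominal · Incubation – Fluo-8 loading 80 min at 37 °C plus 30 min room temperature · Repeats – singlicate, one well per test compound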
# M4 ag = human M4 muscarinic receptor agonists, primary screen, CHO-K1 cells, Fluo-8 calcium fluorescence | Muscarinic acetylcholine receptor M4 (Homo sapiens), P08173 | CHO-K1 hM4/Gqi5; vehicle 0%, full acetylcholine response 100% | activation, % at 3 µM | 360,000 tested, 0.14% active;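 active = activation above the run mean over all test wells plus 3 SD, cut at about 32% in these data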;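 note: peak over basal fluorescence ratio per well then scaled between controls; 0% = DMSO wells and 100% = acetylcholine at EC100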
# An asterisk follows results filed as active.
SMILES,CHRM4 PAM,M4 antag,CHRM5 agonist,M5 antag,CHRM5 PAM,M4 ag
CCSc1nsc(NC(=O)Nc2ccccc2F)n1,-7.0,2.8,2.9,18.2,-23.3,13.7
Cc1nc(NC(=O)c2ccco2)sc1-c1csc(Nc2ccc(Cl)cc2)n1,4.7,0.5,43.3*,17.5,5.7,0.8
COc1ccc(CCNC(=O)CCNC(=O)c2ccco2)cc1OC,4.1,-1.6,-2.8,19.1,-5.2,0.6
Cn1c(=O)c2[nH]c(-c3ccc(S(=O)(=O)O)cc3)nc2n(C)c1=O,-4.1,-0.8,67.9*,-0.8,-20.1,0.8
CCN1C(=O)[C@H]2[C@@H](c3ccc(OC)cc3)N3C(=O)CN(CCOC)C(=O)[C@@]3(C)[C@H]2C1=O,2.0,3.9,-0.6,9.9,0.1,0.4
Cc1ccc(-c2ccc(C#N)c(=O)n2CC(=O)N(C)C)cc1,-1.2,0.8,4.9,-2.8,-4.1,0.3
CCN(CC)CCN1C(=O)C(=O)/C(=C(/O)c2c(C)[nH]c(C(=O)OC)c2C)C1c1ccccc1 (stereo not given),29.5*,1.3,-2.0,4.1,2.5,0.9
Cc1sc2nc(C3CC3)nc(N3CCN(C(=O)c4ccc(F)cc4)CC3)c2c1C,18.2*,-10.1,-4.6,14.3,1.2,3.4
Cc1occc1C(=O)Nc1ccc(Br)cc1F,7.1,4.2,-3.1,-5.8,29.6*,0.3
O=C1c2cccc3c([N+](=O)[O-])ccc(c23)C(=O)N1c1ccccn1,-5.8,14.7,-7.1,27.9*,-4.4,1.1
Cc1ccc(C(=O)c2cc([N+](=O)[O-])ccc2N2CCN(C)CC2)cc1,6.1,-8.0,-9.7,-0.4,-14.2,3.0
Cc1cc(OCc2cc(C(=O)N3CCC(Oc4cccnc4)CC3)no2)cc(C)c1Cl,-12.1,34.6*,2.1,24.0,-23.6,18.7
CC(C)NC(=O)c1ccc(NC(=O)CC2SC(N3CCCC3)=NC2=O)cc1 (stereo not given),13.8,-7.8,1.3,0.7,5.2,0.2
O=C(CCCc1ccccc1)c1ccc2c(c1)OCCO2,31.0*,-0.5,-2.8,-3.5,0.0,-1.9
Cc1ccc(-c2csc(N3CCC(NS(=O)(=O)c4ccc5c(c4)OCCO5)CC3)n2)cc1,-10.2,21.3,3.8,28.1*,-21.1,9.9
O=C(Nc1cccc(Br)c1)c1ccc2c(c1)SC1=NS(=O)(=O)CCN12,22.6*,-5.0,0.6,-0.1,4.8,0.7
N=c1sc2ccccc2n1-c1ccccc1,-22.8,22.2,-0.4,27.2*,-12.8,13.9
C=CCN(C(=O)C1CC(=O)N(C2CCCC2)C1)c1nc(-c2ccc(S(C)(=O)=O)cc2)cs1 (stereo not given),-12.8,18.8,13.4,18.6,-44.4,32.1*
CCN(c1ccccc1)S(=O)(=O)c1ccc(OC)c(NC(=O)CCc2nc3ccccc3c(=O)[nH]2)c1,-18.1,13.6,-5.0,13.4,-24.4,16.4
CC1(C)Cc2c(sc3nc(N/N=C/c4ccccc4)[nH]c(=O)c23)CO1,8.6,1.1,8.6,24.0,25.0*,2.3
CSc1ccc(/C=c2\s/c(=C\C(=O)C(C)(C)C)n(CC(=O)NCCC3=CCCCC3)c2=O)cc1,9.4,2.7,-0.1,-8.6,0.3,3.0
O=C(c1ccc(N2CCCC2=O)cc1)N1CCN(c2ccccc2)CC1,6.3,-5.1,1.3,10.7,45.3*,0.8
O=C(c1ccccc1)N1CCN2C(=O)c3ccccc3C12c1ccc(Cl)cc1 (stereo not given),-1.6,-5.3,-11.4,6.3,-14.2,1.3
Cc1occc1C(=O)N=Nc1c(O)n(C)c2ccccc12,28.8*,12.9,-2.3,-7.9,1.9,2.3
O=C(NC(=S)NNC(=O)c1cccs1)c1ccco1,-6.2,7.8,-1.5,3.7,-3.5,0.5
SMILES,CHRM4 PAM,M4 antag,CHRM5 agonist,M5 antag,CHRM5 PAM,M4 ag
CCOC(=O)CSc1ncnc2c1sc1nc(N3CCOCC3)c3c(c12)CCCC3,27.7*,-4.9,0.4,-8.7,-0.3,0.3
CCN(CC)c1ccc(Nc2nc(N3CCOCC3)c3ccccc3n2)cc1,-20.8,20.3,-4.6,30.0*,-15.0,6.9
Cc1onc(-c2ccccc2)c1C(=O)NNC(=S)NC(=O)c1ccc(Br)cc1,-11.2,2.9,34.6*,-4.8,-14.0,60.6*
O=S(=O)(Nc1nc2c(s1)CCCC2)c1ccc(F)cc1,-1.2,-2.6,-6.5,8.5,-3.2,1.2
Cc1ccc(C(=O)Nc2ccc(C(=O)O)cc2NC(=O)c2ccc(C)cc2)cc1,2.0,-0.4,1.7,-4.4,1.6,0.3
CC(C)CNC(=O)c1ccc(C2SCC(=O)N2Cc2ccccc2)cc1 (stereo not given),-25.3,46.7*,-10.7,-2.7,-20.1,1.3
C[C@@H](c1ccccc1)N1C[C@H](COCc2ccccc2)Oc2cc(N3CC[C@H](O)C3)ccc2S1(=O)=O,-6.8,2.9,-0.4,2.3,-2.4,2.9
COc1ccc(CNC(=O)c2sc(=O)n(Cc3ccccc3C)c2C)cc1,3.9,-21.6,41.4*,-2.7,-11.3,24.1
CC(C)CCNc1nc(N)c([N+](=O)[O-])c(NCCO)n1,19.2,-12.4,19.3,-13.8,19.2*,0.8
CCOC(=O)Cn1c(=O)oc2cc(S(=O)(=O)Nc3ccc(F)cc3)ccc21,0.1,-14.2,28.1*,13.8,-15.9,23.6
O=C(NCc1cccc(F)c1)c1cccc2c1C(=O)c1ccc(N3CCC(Cc4ccccc4)CC3)cc1S2(=O)=O,-2.2,2.2,13.7,27.8*,-5.8,11.9
Cc1ccc(NC(=O)c2oc3ccc(S(=O)(=O)N4CCOCC4)cc3c2C)c(C)c1,0.4,-8.9,3.0,7.6,-1.1,3.9
COc1ccc(CCNC(=O)c2ccc3c(c2)N(Cc2ccc(C)cc2)CCS3)cc1OC,-8.5,5.8,-8.5,39.1*,-15.6,5.4
Cc1cc2n(n1)C(c1ccc(O)cc1)Nc1ccccc1-2 (stereo not given),30.3*,13.2,6.2,0.0,-0.6,1.0
CC(=O)NC(CC(=O)OCC(=O)N1CCN(S(=O)(=O)c2ccc(Cl)cc2)CC1)c1ccccc1 (stereo not given),-1.0,3.4,-2.3,12.9,-2.4,0.1
O=C(O)CCCC(=O)OCc1c(-c2ccccc2)ncc2ccccc12,-0.1,8.7,-1.9,8.8,-0.7,-0.6
CCOc1ccc(NC(=O)Nc2ccc3nsnc3c2)cc1,-11.5,1.6,5.5,32.6*,-22.9,17.4
